The results in this text go back to ChEMBL document CHEMBL1799943, “1-(5-Carboxyindol-1-yl)propan-2-one inhibitors of human cytosolic phospholipase A2α: effect of substituents in position 3 of the indole scaffold on inhibitory potency, metabolic stability, solubility, and bioavailability” (J Med Chem, 2010).

As usually defined, the logP is the decadic logarithm of the partition coefficient of the neutral form, usually between octanol and water. A high value points to higher lipophilicity.

The subject of series [1] is Intestine. Description: Drug level in C57Bl6 mouse intestine assessed as 3-(5-Carboxypentanoyl)-1-[2-hydroxy-3-(4-octylphenoxy)propyl]indole-5-carboxylic acid level assessed per gut at 100 mg/kg, po after 2 hrs by HPLC analysis in presence of Helix pomatia beta-glucuronidase HP2. It is filed as ADME, organism-based. Further details: dose 100 mg/kg, route oral. The settings on record: in vivo.

Series [2] can be described thus: Drug level in C57Bl6 mouse plasma at 100 mg/kg, po after 2 hrs by HPLC analysis. Further details: dose 100 mg/kg, route oral. It is filed as ADME, organism-based. An outline of the steps:
(§1)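 Male/female unspecified C57Bl6 mice (n = 3) got a single 100 mg/kg oral gavage dose as a suspension in 1% aqueous methylcellulose (8 μL/g). Blood was drawn at 1 and 2 h and centrifuged at 3000g for 20 min. Plasma was mixed with pH 7.4 PBS and acetonitrile, left 5 min at room temperature and spun at 2000g for 15 min. Supernatant went to reversed-phase C18 HPLC-UV for parent and alcohol metabolite.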

Series [3] can be described thus: Drug level in C57Bl6 mouse plasma at 100 mg/kg, po after 1 hr by HPLC analysis. It is filed as ADME, organism-based. Further details: dose 100 mg/kg, route oral. An outline of the steps:
as §1

The subject of series [4] is Intestine. Description: Drug level in C57Bl6 mouse intestine assessed per gut at 100 mg/kg, po after 2 hrs by HPLC analysis in presence of Helix pomatia beta-glucuronidase HP2. The settings on record: in vivo. Set-up: dose 100 mg/kg, route oral. The format is ADME, organism-based.
A short description of series [5]: Metabolic stability in rat liver microsomes assessed as compound remaining after 30 mins by UV-reverse phase HPLC analysis. The format is ADME, Microsome. The settings on record: read-out: Stability. In general terms: Liver microsomes are a subcellular fraction often used to study metabolism.
The nature of series [6]: Partition coefficient, log P of the compound by reverse phase HPLC analysis. It is filed as physicochemical. Particulars: octanol/water. An outline of the steps: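 log P estimated from reversed-phase HPLC retention times of each compound's ketone form.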
The nature of series [7]: Drug level in C57Bl6 mouse bile at 100 mg/kg, po after 2 hrs by HPLC analysis. The format is ADME, organism-based. Set-up: dose 100 mg/kg, route oral. The settings on record: read-out: Drug uptake. An outline of the steps:
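Mice (C57Bl6, n = 3) were dosed orally by gavage at 100 mg/kg in 1% methylcellulose and killed 2 h later for bile collection. For direct measurement, bile was diluted in pH 7.4 PBS with equal acetonitrile. Alternatively, bile in pH 5.5 PBS was digested with Helix pomatia β-glucuronidase HP-2 at 60 °C for 1 h, then acetonitrile was added. Both were centrifuged at 2000g and analysed by reversed-phase HPLC-UV.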

Series [8] concerns Plasma. Description: Drug level in C57Bl6 mouse plasma assessed as 3-(5-carboxypentanoyl)-1-(2-hydroxy-3-(4-octylphenoxy)propyl)-1H-indole-5-carboxylic acid at 100 mg/kg, po after 1 hr by HPLC analysis. The format is ADME, organism-based. Further details: dose 100 mg/kg, route oral. Particulars: in vivo. In a few lines:
as §1

Series [9] has as its system Plasma. Nature of the series: Drug level in C57Bl6 mouse plasma assessed as 3-(5-carboxypentanoyl)-1-(2-hydroxy-3-(4-octylphenoxy)propyl)-1H-indole-5-carboxylic acid at 100 mg/kg, po after 2 hrs by HPLC analysis. The settings on record: in vivo. It is filed as ADME, organism-based. Set-up: dose 100 mg/kg, route oral. An outline of the steps: as §1
Series [10] in a line: Drug level in C57Bl6 mouse intestine assessed per gut at 100 mg/kg, po after 2 hrs by HPLC analysis. Further details: dose 100 mg/kg, route oral. The format is ADME, organism-based. The settings on record: read-out: Drug uptake. In a few lines:
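Whole intestines were taken from C57Bl6 mice (n = 3) 2 h after 100 mg/kg oral gavage in 1% methylcellulose. Each was minced, homogenized at 0 °C in pH 7.4 PBS and extracted with acetonitrile. Pellet washes with PBS/acetonitrile 1:1 were pooled, made up to volume, centrifuged and filtered. Parent and alcohol metabolite per whole gut were quantified by reversed-phase HPLC-UV.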

Series [11] has as its system Intestine. Nature of the series: Drug level in C57Bl6 mouse intestine assessed as 3-(5-carboxypentanoyl)-1-(2-hydroxy-3-(4-octylphenoxy)propyl)-1H-indole-5-carboxylic acid per gut at 100 mg/kg, po after 2 hrs by HPLC analysis. Set-up: dose 100 mg/kg, route oral. The settings on record: in vivo. The format is ADME, organism-based. In a few lines: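 Whole intestine removed 2 h after a single 100 mg/kg gavage (1% methylcellulose suspension) in C57Bl6 mice (n = 3). Tissue minced and homogenised in PBS pH 7.4 at 0 °C, then extracted with acetonitrile with repeated PBS/acetonitrile 1:1 washes, spun 2000g at 4 °C. Pooled extract made up to volume and analysed by reversed-phase HPLC-UV. Amount per gut, mean ± SD.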

Series [12] is described as follows: Drug level in C57Bl6 mouse bile assessed as 3-(5-carboxypentanoyl)-1-(2-hydroxy-3-(4-octylphenoxy)propyl)-1H-indole-5-carboxylic acid at 100 mg/kg, po after 2 hrs by HPLC analysis. The format is ADME, organism-based. Further details: dose 100 mg/kg, route oral. The settings on record: in vivo.
A short description of series [13]: Drug level in C57Bl6 mouse bile assessed as 3-(5-carboxypentanoyl)-1-(2-hydroxy-3-(4-octylphenoxy)propyl)-1H-indole-5-carboxylic acid at 100 mg/kg, po after 2 hrs by HPLC analysis in presence of Helix pomatia beta-glucuronidase HP2. Further details: dose 100 mg/kg, route oral. Particulars: in vivo. It is filed as ADME, organism-based. In a few lines: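 C57Bl6 mice (n = 3) were gavaged once with 100 mg/kg suspended in 1% aqueous methylcellulose, and bile was taken at 2 h. Bile in PBS pH 5.5 was treated with Helix pomatia β-glucuronidase HP-2 at 60 °C for 1 h to cleave glucuronides. Acetonitrile was then added, samples were left 5 min, spun 2000g for 15 min, and analysed by reversed-phase HPLC-UV. Mean ± SD.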

Series [14] in a line: Drug level in rat plasma at 100 mg/kg, po after 4 hrs by HPLC analysis. The format is ADME, organism-based. Set-up: dose 100 mg/kg, route oral.
Series [15] is described as follows: Drug level in C57Bl6 mouse plasma at 10 mg/kg, po after 2 hrs by HPLC analysis. It is filed as ADME, organism-based. Set-up: dose 10 mg/kg, route oral.
Series [16] is described as follows: Drug level in C57Bl6 mouse plasma at 10 mg/kg, po after 1 hr by HPLC analysis. Set-up: dose 10 mg/kg, route oral. The format is ADME, organism-based.

Regarding `CC(C)C(=O)c1cn(CC(=O)COc2ccc(Oc3ccccc3)cc2)c2ccc(C(=O)O)cc12`, the Drug uptake in series [1] is 875 µg; in [4] it was 404 µg. The same compound had a concentration at 2 h in series [2] of less than 1000 ng/mL. Also, the concentration at 1 h in series [3] was less than 5000 ng/mL.
As for `CCCCCCCCc1ccc(OCC(=O)Cn2cc(-c3nc(C)no3)c3cc(C(=O)O)ccc32)cc1`, in series [5], the remaining at 0.5 h turned out to be 81%. In series [6], this compound came in with a logP of 6.3.
As for `CCCCCCCCc1ccc(OCC(=O)Cn2cc(C(=O)CCC)c3cc(C(=O)O)ccc32)cc1`, the logP in series [6] was determined as 6.7.
As for `CCCCCCCCc1ccc(OCC(=O)Cn2cc(C(=O)CCCCC)c3cc(C(=O)O)ccc32)cc1`, in series [6], the logP is more than 7.
With `CCCCCCCCc1ccc(OCC(=O)Cn2cc(C(=O)C(C)(C)C)c3cc(C(=O)O)ccc32)cc1`, in series [5], the remaining at 0.5 h worked out at 93%. This compound returned a logP in series [6] of more than 7.
As to `CCCCCCCCc1ccc(OCC(=O)Cn2cc(C(=O)c3ccccc3)c3cc(C(=O)O)ccc32)cc1`, the remaining at 0.5 h in [5] came out at 95%. The logP in series [6] turned out to be 6.9.
In the case of `CCCCCCCCc1ccc(OCC(=O)Cn2cc(CC)c3cc(C(=O)O)ccc32)cc1`, the remaining at 0.5 h in [5] worked out at 84%. In series [6], the logP is more than 7.
For the compound `CCCCCCCCc1ccc(OCC(=O)Cn2cc(CCCC)c3cc(C(=O)O)ccc32)cc1`, the remaining at 0.5 h in [5] is 82%. For the same compound, the logP in series [6] is more than 7.
Consider `CCCCCCCCc1ccc(OCC(=O)Cn2cc(CCCCCC)c3cc(C(=O)O)ccc32)cc1`, for which the remaining at 0.5 h in [5] is 94%. The logP in series [6] is more than 7.
As to `CCCCCCCCc1ccc(OCC(=O)Cn2cc(C(=O)CCC(=O)O)c3cc(C(=O)O)ccc32)cc1`, in [6], the logP stood at 5.1.
On to `CCCCCCCCc1ccc(OCC(=O)Cn2cc(C(=O)CCCC(=O)O)c3cc(C(=O)O)ccc32)cc1`, for which the remaining at 0.5 h in series [5] is 95%. In addition, in series [6], the logP was determined as 5.2.
As for `CCCCCCCCc1ccc(OCC(=O)Cn2cc(C(=O)CCCCC(=O)O)c3cc(C(=O)O)ccc32)cc1`, the figures for the concentration at 2 h in series [7], in series [10] and in series [2] were 6000 ng/mL, 870000 ng/mL and less than 200 ng/mL, respectively. Also, the Cp in [8] and in [9] was less than 100 ng/mL each time. In [3], this compound yielded a concentration at 1 h of less than 200 ng/mL. In [6], the logP is 5.3.
As to `CCCCCCCCc1ccc(OCC(=O)Cn2cc(C(=O)c3cccc(C(=O)O)c3)c3cc(C(=O)O)ccc32)cc1`, the remaining at 0.5 h in [5] is 87%. For the same compound, the lipophilicity (logP) in series [6] was 5.7.
Taken in the same sequence, the figures for `CCCCCCCCc1ccc(OCC(=O)Cn2cc(C(=O)c3ccc(C(=O)O)cc3)c3cc(C(=O)O)ccc32)cc1` were 87% and 5.6.
As for `CCCCCCCCc1ccc(OCC(=O)Cn2cc(C(=O)C(F)(F)F)c3cc(C(=O)O)ccc32)cc1`, in [5], the remaining at 0.5 h was 87%. This compound also displayed a logP in series [6] of more than 7.
With `O=C(O)CCCCC(=O)c1cn(CC(=O)COc2ccc(Oc3ccccc3)cc2)c2ccc(C(=O)O)cc12`, the remaining at 0.5 h in series [5] is 24%. Further, in series [6], the logP was found to be 2.1.
Turning to `Cc1noc(-c2cn(CC(=O)COc3ccc(Oc4ccccc4)cc3)c3ccc(C(=O)O)cc23)n1`, the remaining at 0.5 h in series [5] came to 8%. For the same compound, the logP in series [6] was determined as 3.1.
With `CCCCCCCCc1ccc(OCC(O)Cn2cc(C(=O)CCCCC(=O)O)c3cc(C(=O)O)ccc32)cc1` (centres undefined), the Drug uptake is 14 µg/mL in [11], less than 1 µg/mL in [12] and 33 µg/mL in series [13].
Turning to `CCCCCCCCCCCC(=O)c1c(C(=O)O)n(CCOc2ccc(CC(=O)O)cc2)c2ccccc12`, the concentration at 4 h in [14] stood at 100000 ng/mL.
In series [15], `COc1ccc2c(c1)c(CC(=O)O)c(C)n2C(=O)c1ccc(Cl)cc1` [INDOMETHACIN] showed a concentration at 2 h of 34000 ng/mL. For the same compound, the concentration at 1 h in [16] was determined as 42000 ng/mL.
